Assay results taken from paper PMC7302971 (Bioorganic chemistry, 2020).

Legend:
[1] = MTT cell viability assay, normal WBCs; type: cell-based; details: human
Method in brief: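 Human WBCs were isolated from diluted blood on HiSep density medium (400 × g, 30 min, room temperature). Mononuclear cells were PBS-washed, RBC-lysed for 5 min, washed again and kept in RPMI 1640 at 37 °C in 5% CO2. Cells were seeded at about 5×10³ per well and exposed to test compound at 2.5–100 μM for 48 h.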

[2] = DNS assay on normal human fibroblast; type: cell-based; details: HS27 normal fibroblasts
Method in brief: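 HS27 fibroblasts were tested by DNS imaging after exposure to test compound. Hoechst 33342, which stains all nuclei, and PI, which enters only membrane-compromised cells, were added before imaging.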

[3] = tested on: GLUT5; test: GLUT transport inhibition assay in hxt0 yeast cells; type: cell-based, human; details: 50 μM compound, 10 mM C14-fructose
Method in brief: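 Human GLUT4 was expressed in VW4000fgy1erg4 yeast (1% maltose, then 0.2% glucose, SC-uracil). GLUT5 was expressed in VW4000 (YEP with 2% maltose and G418, then 2% fructose). PBS-washed cells were exposed to 50 μM test compound. Uptake of 14C-glucose (5 mM, GLUT4) or 14C-fructose (10 mM, GLUT5) ran 10 min, followed by quench, filtration and scintillation counting. Activity was relative to 1% DMSO and to saturating phloretin (GLUT4) or MSNBA (GLUT5). Triplicates.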

[4] = target: T1, GLUT1 (Homo sapiens, UniProt P11166); test: GLUT transport inhibition assay in hxt0 yeast cells; type: cell-based
T1 sequence (P11166 1-492): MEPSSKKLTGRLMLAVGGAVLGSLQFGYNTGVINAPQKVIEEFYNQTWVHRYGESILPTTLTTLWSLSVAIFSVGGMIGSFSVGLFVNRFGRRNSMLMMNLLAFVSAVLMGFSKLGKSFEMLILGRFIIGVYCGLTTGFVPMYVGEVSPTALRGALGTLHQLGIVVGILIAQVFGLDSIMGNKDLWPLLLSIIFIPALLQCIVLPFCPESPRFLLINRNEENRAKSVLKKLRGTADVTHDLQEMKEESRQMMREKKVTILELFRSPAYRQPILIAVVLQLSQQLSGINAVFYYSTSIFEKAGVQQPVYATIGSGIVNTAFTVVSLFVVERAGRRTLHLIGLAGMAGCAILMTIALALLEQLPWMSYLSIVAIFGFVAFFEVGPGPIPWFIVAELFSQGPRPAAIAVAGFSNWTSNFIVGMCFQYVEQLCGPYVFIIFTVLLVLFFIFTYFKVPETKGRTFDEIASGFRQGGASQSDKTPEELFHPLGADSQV
Method in brief: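 hxt0 yeast (VW4000fgy1) expressing human GLUT1 was grown at 30 °C in SC-uracil, first on 2% maltose, then on 2% glucose. Cells were PBS-washed (pH 7.4) to OD600 ~10. Test compound was varied from 0.1 to 100 μM. Uptake of 5 mM 14C-glucose ran 10 min and was stopped with ice-cold quench buffer (pH 5.5). Cells were filtered and counted by scintillation.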

O=C(CN1C(=O)SC(=Cc2ccccn2)C1=O)Nc1nc2ccccc2s1 [Compound P19, N-(benzo[d]thiazol-2-yl)-2-(2,4-dioxo-5-(pyridin-2-ylmethylene)thiazolidin-3-yl)acetamide]
CC50 at 48 h [1]: 104 µM | CC50 [2]: 105 µM | relative transport activity of GLUT5 [3]: ineffective | IC50 [4]: 28.2 µM
